Measurements collected from several papers.
Protocols differ between the studies behind these lines. ≈ marks a conversion by molar mass, not a printed value.

`N#CC(=C1C=CC(=NOC(=O)OCc2ccccc2)C=C1)c1ccccc1` gave an MIC of 128 µg/mL (≈ 359 µM) (Pichia kudriavzevii; microbial growth, broth dilution; ATCC14243; 48 h).
`O=C1/C(=C/c2ccc3ccccc3c2O)NC(=S)N1c1ccccc1` has an MIC of 20 µg/mL (≈ 57.7 µM) (Fusarium solani; microbial growth, broth dilution).
The IC50 of `CC1=C(Cc2cn(CCN3CCC(F)(F)CC3)nn2)C(=O)c2ccccc2C1=O` is reported as 1600 nM (Schistosoma mansoni; parasite growth; 72 h, larva).
`Cc1ccc(NC(=O)c2ccc(COC(Cn3ccnc3)c3ccc(Cl)cc3Cl)cc2)cc1` (centres unmarked) gave an MIC80 of 0.125 µg/mL (≈ 0.26 µM) (Pichia kudriavzevii; microbial growth, broth dilution).
The IC50 of `CC1=C(Cc2cn(CCN3CCN(C(=O)OC(C)(C)C)CC3)nn2)C(=O)c2ccccc2C1=O` is reported as 1890 nM (Schistosoma mansoni; parasite growth; 72 h, larva).
`Clc1ccc(COC(Cn2ccnc2)c2ccc(Cl)cc2Cl)c(Cl)c1` (centres unmarked) has an MIC80 of 0.5 µg/mL (≈ 1.2 µM) (Pichia kudriavzevii; microbial growth, broth dilution).
The MFC of `C#CCON=C1C=CC(=C(C#N)c2ccccc2)C=C1` is reported as 64 µg/mL (≈ 246 µM) (Pichia kudriavzevii; microbial killing, broth dilution; ATCC14243; 48 h).
`CC1=C(Cn2cc(COC3COC3)nn2)C(=O)c2ccccc2C1=O` has an IC50 of 1080 nM (Schistosoma mansoni; parasite growth; 72 h, larva).
With `O=C(Nc1ccc2cccnc2c1)c1ccc(COC(Cn2ccnc2)c2ccc(Cl)cc2Cl)cc1` (centres unmarked) the MIC80 was 8 µg/mL (≈ 15.5 µM) (Pichia kudriavzevii; microbial growth, broth dilution).
For `C[C@@H]1[C@H](O)[C@@H](C)/C=C/C=C/C=C/C=C/C=C/C=C/C=C/[C@H](O[C@@H]2O[C@H](C)[C@@H](O)[C@H](N)[C@@H]2O)C[C@@H]2O[C@](O)(C[C@@H](O)C[C@@H](O)[C@H](O)CC[C@@H](O)C[C@@H](O)CC(=O)O[C@H]1C)C[C@H](O)[C@H]2C(=O)O`, the MIC was 2 µg/mL (≈ 2.16 µM) (Pichia kudriavzevii; microbial growth, broth dilution; ATCC14243; 48 h).
For `O=C(Nc1cccc2ccccc12)c1ccc(COC(Cn2ccnc2)c2ccc(Cl)cc2Cl)cc1` (centres unmarked), the MIC80 was 16 µg/mL (≈ 31 µM) (Pichia kudriavzevii; microbial growth, broth dilution).
For `CC(=O)ON=C1C=CC(=C(C#N)c2ccccc2)C=C1`, the MIC was 16 µg/mL (≈ 60.5 µM) (Pichia kudriavzevii; microbial growth, broth dilution; ATCC14243; 48 h).
`CC1=C(Cn2cc(CO)nn2)C(=O)c2ccccc2C1=O` has an IC50 of 1050 nM (Schistosoma mansoni; parasite growth; 72 h, larva).
`COc1cc(NC(=O)Cn2ccc3ccc(-c4nnc(C)o4)cc32)cc(OC)c1OC` has an EC50 of 200 to 660 nM (Plasmodium knowlesi; parasite growth, SYBR Green; 30 h, blood stage).
For `O=C(Nc1ccc(F)cc1)c1ccc(COC(Cn2ccnc2)c2ccc(Cl)cc2Cl)cc1` (centres unmarked), the MIC80 was 0.06 µg/mL (≈ 0.124 µM) (Pichia kudriavzevii; microbial growth, broth dilution).
With `C#CCOC(=O)ON=C1C=CC(=C(C#N)c2ccccc2)C=C1` the MIC was 16 µg/mL (≈ 52.6 µM) (Pichia kudriavzevii; microbial growth, broth dilution; ATCC14243; 48 h).
For `CC1=C(Cn2cncn2)C(=O)c2ccccc2C1=O`, the IC50 was 900 nM (Schistosoma mansoni; parasite growth; 72 h, larva).
With `C=CC(=O)ON=C1C=CC(=C(C#N)c2ccccc2)C=C1` the MFC was 16 µg/mL (≈ 57.9 µM) (Pichia kudriavzevii; microbial killing, broth dilution; ATCC14243; 48 h).
`CC1=C(Cn2cc([Si](C)(C)C)nn2)C(=O)c2ccccc2C1=O` has an IC50 of 1570 nM (Schistosoma mansoni; parasite growth; 72 h, larva).
`O=C(Nc1ccc(Br)cc1)c1ccc(COC(Cn2ccnc2)c2ccc(Cl)cc2Cl)cc1` (centres unmarked) has an MIC80 of 0.06 µg/mL (≈ 0.11 µM) (Pichia kudriavzevii; microbial growth, broth dilution).
The IC50 of `CC1=C(Cn2cc(CN3CCN(C(=O)OC(C)(C)C)CC3)nn2)C(=O)c2ccccc2C1=O` is reported as 1500 nM (Schistosoma mansoni; parasite growth; 72 h, larva).
`O=C(Nc1cccc(Cl)c1)c1ccc(COC(Cn2ccnc2)c2ccc(Cl)cc2Cl)cc1` (centres unmarked) gave an MIC80 of 0.25 µg/mL (≈ 0.499 µM) (Pichia kudriavzevii; microbial growth, broth dilution).
For `CCON=C1C=CC(=C(C#N)c2ccccc2)C=C1`, the MIC was 256 µg/mL (≈ 1020 µM) (Pichia kudriavzevii; microbial growth, broth dilution; ATCC14243; 48 h).
